From PubChem
Yeast lifespan up: compounds extending yeast replicative lifespan, primary screen, S. cerevisiae, OD615. S. cerevisiae growth with nicotinamide; deaD strain in restrictive glucose medium. inhibition of the nicotinamide effect, % at 10 µM. 0.68% of 130,000 active;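 active = inhibition above a set limit, placed 3 SD over the median of all compounds, cut at about 26% in these data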;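 note: 0% = nicotinamide-treated wells and 100% = cells grown without nicotinamide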
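Assay system: engineered S. cerevisiae DeaD replicative-lifespan strain, galactose-grown log-phase cells; Buffer or medium: CSMM-D glucose medium, restrictive; Probe or stimulus: nicotinamide 1.5 mM; Compound: single dose 10 µM compound, 0.25% DMSO; Schedule: 4 h preincubation then 48 h treatment at 30 °C; Technique: OD615 measurement.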
WT yeast gro inh: growth inhibition of WT strain, primary screen, mitochondrial fusion inhibitor project, WT and mutant strains, chemical genetic; mitochondrial fusion phenotypic screen; inhibition, % at 10 µM; 2.1% of 190,000 active; AID 1362, 2008; in the data active = inhibition above about 58%; tested in S. cerevisiae
KCC2 mod: KCC2 cotransporter modulators, thallium flux, primary screen, cell-based, HEK293 KCC2, FluoZin-2 fluorescence, MLSMR; Solute carrier family 12 member 5 (Homo sapiens), Q9H2X9; B-score of Tl+ flux slope (higher = more flux/activation; lower = inhibition) at 10 µM; KCC2 cells, thallium flux FluoZin-2 fluorescence; 2.2% of 190,000 active;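 active = thallium flux slope and its plate-corrected score both differing from the plate sample mean at a set confidence after two filtering rounds, in either direction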;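 note: slope of fluorescence scaled to starting intensity during 10 to 20 s after thallium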
Target sequence (Q9H2X9 whole entry, looked up): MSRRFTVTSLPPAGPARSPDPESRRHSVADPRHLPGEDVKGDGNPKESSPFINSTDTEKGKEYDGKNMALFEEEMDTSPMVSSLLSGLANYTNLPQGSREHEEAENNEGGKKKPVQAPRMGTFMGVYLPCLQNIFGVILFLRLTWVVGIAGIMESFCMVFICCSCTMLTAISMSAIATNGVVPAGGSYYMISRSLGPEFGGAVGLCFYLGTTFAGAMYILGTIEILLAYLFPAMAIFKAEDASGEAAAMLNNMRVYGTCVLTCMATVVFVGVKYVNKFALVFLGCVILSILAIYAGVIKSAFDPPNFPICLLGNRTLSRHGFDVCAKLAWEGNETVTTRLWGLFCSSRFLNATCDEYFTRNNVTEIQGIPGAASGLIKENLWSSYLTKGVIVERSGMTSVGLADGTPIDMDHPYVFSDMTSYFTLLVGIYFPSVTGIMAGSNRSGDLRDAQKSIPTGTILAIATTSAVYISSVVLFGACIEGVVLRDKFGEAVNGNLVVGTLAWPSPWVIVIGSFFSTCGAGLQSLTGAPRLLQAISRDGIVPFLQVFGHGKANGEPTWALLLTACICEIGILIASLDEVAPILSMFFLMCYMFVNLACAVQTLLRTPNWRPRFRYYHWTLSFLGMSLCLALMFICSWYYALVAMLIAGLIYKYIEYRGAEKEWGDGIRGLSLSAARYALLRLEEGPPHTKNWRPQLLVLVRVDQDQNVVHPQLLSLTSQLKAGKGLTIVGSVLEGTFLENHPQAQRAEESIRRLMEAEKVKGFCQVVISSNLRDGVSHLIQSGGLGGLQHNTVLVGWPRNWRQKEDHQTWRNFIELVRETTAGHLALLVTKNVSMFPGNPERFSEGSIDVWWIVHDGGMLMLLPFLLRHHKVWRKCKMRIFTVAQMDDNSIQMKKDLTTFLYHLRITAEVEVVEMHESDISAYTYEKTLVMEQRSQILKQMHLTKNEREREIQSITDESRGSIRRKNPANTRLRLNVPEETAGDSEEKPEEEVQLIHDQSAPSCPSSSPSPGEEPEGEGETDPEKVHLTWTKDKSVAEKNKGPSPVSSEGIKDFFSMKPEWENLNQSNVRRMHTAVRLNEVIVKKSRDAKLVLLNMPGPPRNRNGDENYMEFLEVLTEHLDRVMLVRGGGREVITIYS
RAM inhibit: inhibitors of the yeast RAM network, primary screen, dse1pr::URA3 reporter, 5-FOA selection; AID 868, 2007; S. cerevisiae dse1pr::URA3 reporter, 5-FOA growth OD615, 2 d; analog-sensitive cbk1-as2 kinase mutant strain; inhibition, % at 50 µM; 1.8% of 190,000 active;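 active = inhibition above a set limit, 3 SD over mean compound inhibition, cut at about 8.4% in these data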;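 note: 0% = DMSO-only wells with no growth and 100% = 10 µM 1-NA-PP1 full growth; inhibition rescues growth on 5-FOA so higher OD means more RAM inhibition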
BB579 growth dn: growth inhibitors of yeast BB579 in restrictive medium, primary screen, yeast lifespan-shortening project, S. cerevisiae; OD615, 48 h; inhibition, % at 10 µM; 0.51% of 140,000 active; AID 804, 2007;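 active = inhibition above a set limit, 3 SD over the mean compound inhibition, cut at about 44% in these data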
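controls = amphotericin B 10 µg/mL, positive | assay system = DeaD yeast strain BB579 | schedule = 48 h compound exposure at 30 °C after 4 h preincubation | detection = OD615 turbidity measurement | medium = restrictive CSMM-D medium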
* = called active by the depositor; x = no result given. This is a sample that favours compounds with a hit; in the whole collection about 5.5% have one here.

SMILES	Yeast lifespan up	WT yeast gro inh	KCC2 mod	RAM inhibit	BB579 growth dn
O=C(N=C1SCC(=O)N1c1ccccc1Cl)c1ccccc1	x	77*	-2	1	x
CCCN(CC(=O)Nc1cc(Cl)cc(Cl)c1)CC(=O)Nc1ccc(F)c(F)c1F	-3	73*	0.99	4	-35
C=CCn1c(COc2ccccc2-c2ccccc2)nnc1SCC(=O)NC(=O)NCc1ccco1	-6	95*	-0.018	2	-51
CC(=O)c1cccc(N(C(=O)Cn2nnc3ccccc32)C(C(=O)NCC2CCCO2)c2ccc(N3CCOCC3)cc2)c1 (configuration not stated)	x	-14	0.63	11*	x
Cc1ccc(S(=O)(=O)N(Cc2ccccc2)c2ccccc2C(=O)NCc2ccco2)cc1	19	3	x	9.0*	-54
CCOc1ccc(N2CCc3c(C)nc(SC)nc32)cc1	x	10	-0.17	0	x
O=c1[nH]c(Nc2ccc(F)cc2)cc2ccccc12	-8	8	0.082	2	20
CCCCNC(=O)/C(C#N)=C/c1cccnc1	46*	15	1.5	4	-2
O=C(OC1CCCCC1)c1ccc(NC(=O)c2ccco2)cc1	-16	71*	-1	1	-27
O=C(NCCc1ccccc1)c1cc2sccc2n1Cc1ccccc1	-5	7	0.91	4	-82
Oc1c(N=Nc2ccccn2)ccc2ccccc12	-12	32	53*	1	96*
Cc1cc(N2CCOCC2)ccc1/C=C\[N+](=O)[O-]	34*	1	-0.033	-1	9
CCCOc1ccc(NC(=O)c2c(-c3ccccc3)noc2C)cc1	-1	5	0.17	3	-7
CCOC(=O)NC(=O)C(=CNc1ccc(C)cc1)C(=O)NC(=O)OCC	0	-7	-0.25	2	-15
O=C(N/N=C/c1ccc(-c2ccc(Cl)c(C(=O)O)c2)o1)c1cc2c(ccc3ccccc32)o1	x	x	-2	x	x
COc1ccc(Nc2oc(COc3ccc(Cl)cc3)nc2C#N)cc1	34	-15	x	3	-49
CCOc1cc(S(=O)(=O)Nc2ccccc2CC)ccc1Cl	13	69*	0.33	5	-52
CC(C)Cn1cnc2c(c1=O)c1nc3ccccc3nc1n2Cc1ccc2c(c1)OCO2	-15	2	0.13	3	-12
C=C(C)C(=O)Nc1cccc(C2=NOC3(C2)C[C@@H](C(N)=O)N(C(=O)/C=C/C=C/C)C3)c1 (some centres not stated)	x	x	-0.28	x	x
Cc1ccc2nc(Cl)c(/C=N/NC(=O)[C@H]3C[C@@H]3c3ccccc3)cc2c1	-5	16	-1.2	3	-6
O=c1cc(-c2ccccc2)n(S(=O)(=O)c2ccccc2)o1	2	-21	0.39	-1	80*
COC(=O)n1c(=O)oc2cc(S(=O)(=O)N3CCOCC3)ccc21	-1	-4	-0.35	2	-17
O=C(Nc1nc2c(s1)CCCC2)Oc1ccccc1	-9	0	0.52	1	-24
O=[N+]([O-])c1cc(Cl)ccc1N1CCN(c2ccccc2O)CC1	x	75*	-0.99	0	x
COC(=O)[C@@H]1CC[C@H](C)[C@@H](c2ccc(C)cc2)N1C(=O)c1ccc(/C=N/O[C@@H](C)c2cn([C@H](CO)Cc3ccccc3)nn2)cc1	1	16	-0.34	7	-46
SMILES	Yeast lifespan up	WT yeast gro inh	KCC2 mod	RAM inhibit	BB579 growth dn
COc1ccc(CN2C(=O)c3ccccc3C(/C=N/OCc3ccc(Cl)cc3)C2=O)cc1 (configuration not stated)	-3	8	x	10*	-32
COc1ccc(OCc2nnc(SCC(=O)c3c(N)n(C)c(=O)n(C)c3=O)n2-c2ccccc2F)cc1	x	-17	-0.035	11*	x
O=C(Nc1nnc(C2CC2)s1)c1cc(-c2ccccc2)nn1-c1ccccc1	-8	70*	0.3	2	-23
COc1ccc(Nc2nnc(SCc3cc([N+](=O)[O-])cc4c3OCOC4)s2)cc1	-5	7	-1.5	3	-30
N#Cc1ccc(OCC(=O)NCCc2ccccn2)cc1	46*	-5	0.27	2	-26
O=C(CN1CCOCC1)Nc1nc2cc([N+](=O)[O-])ccc2s1	-1	-22	x	2	6
CCc1cccc(CC)c1NC(=S)NCCc1c(C)[nH]c2ccc(C)cc12	-1	78*	-0.2	7	32
